ChEMBL document CHEMBL4190282, “The Conjugated Double Bond of Coniferyl Aldehyde Is Essential for Heat Shock Factor 1 Mediated Cytotoprotection” (J Nat Prod, 2017)
Calls of active or inactive are those of the source. No cut-off for these calls is given here.

How the values were obtained:
[1] = biological target: T1, Heat shock factor protein 1 (Homo sapiens) (UniProt Q00613); assay: Activation of HSF1 in human L132 cells assessed as increase in HSP70 protein levels at 1 to 3 uM after 12 hrs by immunoblotting analysis; assay type: cell-based
T1 sequence (whole entry): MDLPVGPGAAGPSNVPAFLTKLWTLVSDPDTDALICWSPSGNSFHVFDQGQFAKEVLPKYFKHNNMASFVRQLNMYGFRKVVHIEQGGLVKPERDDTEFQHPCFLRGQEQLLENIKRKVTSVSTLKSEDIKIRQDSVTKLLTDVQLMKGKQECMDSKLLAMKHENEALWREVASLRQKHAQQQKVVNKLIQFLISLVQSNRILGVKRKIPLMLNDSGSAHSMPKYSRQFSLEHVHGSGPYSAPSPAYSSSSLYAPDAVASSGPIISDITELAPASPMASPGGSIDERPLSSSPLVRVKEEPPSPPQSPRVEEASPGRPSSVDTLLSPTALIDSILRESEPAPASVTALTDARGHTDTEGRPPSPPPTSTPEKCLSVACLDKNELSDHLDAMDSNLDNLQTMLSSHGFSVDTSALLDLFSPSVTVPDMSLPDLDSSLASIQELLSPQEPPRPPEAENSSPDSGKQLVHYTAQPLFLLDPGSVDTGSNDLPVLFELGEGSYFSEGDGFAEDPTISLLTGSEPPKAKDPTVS
Summary of the method: (§1)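 L132 cells treated at 3 μM for 12 h, or at various doses for 12 h, or at 3 μM over a time course. Lysates resolved by SDS-PAGE, blotted to nitrocellulose, milk-blocked, primary antibodies 18 h at 4 °C, ECL detection. HSP27, HSP70 and Ser326-phospho-HSF1 bands normalized to loading control; ≥3 independent experiments; celastrol 1 μM positive control.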

[2] = system: MEF; assay: Cytoprotective activity against cisplatin-induced PARP cleavage in HSF1 deficient MEF at 3 uM pretreated for 1 hr followed by cisplatin addition measured after 24 hrs by immunoblotting analysis; assay type: functional, cell-based; conditions: Mus musculus
Summary of the method: (§2)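 HSF1+/+ or HSF1−/− MEFs in DMEM with heat-inactivated 10% FBS, nonessential amino acids, glutamine, HEPES, 37 °C, 5% CO2. 1 h pretreatment at 3 μM, then 0.5 μM paclitaxel or 20 μM cisplatin for 24 h, or 10 Gy 137Cs γ-rays (3.81 Gy/min) for 48 h. Cleaved PARP and caspase-3 immunoblotted; bands normalized to loading control, fold-change vs negative control, ≥3 independent experiments.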

[3] = system: L132; assay: Cytoprotective activity against IR-induced cell death in human L-132 cells at 3 uM pretreated for 1 hr followed by 10 Gy irradiation measured after 48 hrs by FACS analysis; assay type: functional, cell-based
Summary of the method: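 L132 cells in RPMI with 10% FBS. 1 h pretreatment at 3 μM, then 0.5 μM paclitaxel or 20 μM cisplatin for 24 h, or 10 Gy γ-rays for 48 h. Cells trypsinized, washed, stained with propidium iodide and analysed by flow cytometry. Means ± SD of ≥3 independent experiments, fold-change vs negative control.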

[4] = system: Mus musculus; assay: Protection against IR-induced bone marrow damage in ICR mouse at 10 mg/kg, ip administered once before and three times after 4.5 Gy irradiation measured after 9 days by hematoxylin and eosin staining based assay; assay type: functional, organism-based
Summary of the method: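 Female ICR mice (5–6 weeks) given 4.5 Gy whole-body IR, dosed ip at 10 mg/kg once before and three times after IR; 5 per group, sacrificed day 9. BM cellularity from H&E (hematopoietic cells per 200×200 μm area); peripheral WBC, lymphocytes, neutrophils; Ki67 IHC counted in five fields per femur; relative spleen weight vs control. Means ± SD, Student's t test.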

[5] = biological target: T1, Heat shock factor protein 1 (Homo sapiens); assay: Activation of HSF1 in human L132 cells assessed as increase in HSP27 protein levels at 3 uM by immunoblotting analysis; assay type: cell-based; conditions: TDE = time-dependent effect; summary of the method: as §1
[6] = biological target: T1, Heat shock factor protein 1 (Homo sapiens); assay: Activation of HSF1 in human NCI-H460 cells assessed as upregulation of HSP70 protein levels at 10 to 30 uM after 12 hrs by Western blot analysis; assay type: cell-based
Summary of the method: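 NCI-H460 cells treated 12 h at 10 or 30 μM; HSF1, HSP27 and HSP70 detected by Western blot.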

[7] = system: L132; assay: Cytoprotective activity against paclitaxel-induced caspase3 cleavage in human L-132 cells at 3 uM pretreated for 1 hr followed by paclitaxel addition measured after 24 hrs by immunoblotting analysis; assay type: functional, cell-based
Summary of the method: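 Human embryonic lung L132 cells in RPMI with 10% FBS. 1 h pretreatment at 3 μM, then 0.5 μM paclitaxel or 20 μM cisplatin for 24 h, or 10 Gy 137Cs γ-rays (3.81 Gy/min) for 48 h. Cleaved PARP and caspase-3 immunoblotted (ECL); bands normalized to loading control, fold-change vs negative control, ≥3 independent experiments.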

[8] = biological target: T2, Heat shock factor protein 1 (Mus musculus) (UniProt P38532); assay: Activation of HSF1 in MEF assessed as protection against IR-induced caspase3 cleavage at 3 uM pretreated for 1 hr followed by 10 Gy irradiation measured after 48 hrs by immunoblotting analysis; assay type: cell-based; summary of the method: as §2
T2 sequence (whole entry): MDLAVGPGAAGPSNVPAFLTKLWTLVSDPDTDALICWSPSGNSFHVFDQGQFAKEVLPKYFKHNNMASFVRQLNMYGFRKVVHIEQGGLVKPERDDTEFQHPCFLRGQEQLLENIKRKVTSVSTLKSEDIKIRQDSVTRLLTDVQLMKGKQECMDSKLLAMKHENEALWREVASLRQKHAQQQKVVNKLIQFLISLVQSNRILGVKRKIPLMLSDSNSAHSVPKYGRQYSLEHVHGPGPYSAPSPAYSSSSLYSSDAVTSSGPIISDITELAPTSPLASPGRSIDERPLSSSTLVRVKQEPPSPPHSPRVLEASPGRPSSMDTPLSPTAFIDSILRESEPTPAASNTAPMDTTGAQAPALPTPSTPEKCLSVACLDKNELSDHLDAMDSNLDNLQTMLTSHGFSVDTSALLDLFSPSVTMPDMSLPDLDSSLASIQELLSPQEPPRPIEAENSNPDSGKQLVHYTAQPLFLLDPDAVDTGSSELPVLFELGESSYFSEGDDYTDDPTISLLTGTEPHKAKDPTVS

[9] = biological target: T1, Heat shock factor protein 1 (Homo sapiens); assay: Activation of HSF1 in human L132 cells assessed as increase in HSP27 protein levels after 12 hrs by immunoblotting analysis; assay type: cell-based; summary of the method: as §1

With `COc1cc(/C=C/CO)ccc1O` [CONIFERYL ALCOHOL] the Activity [1] was “Active”, the Activity [2] was “inactive” and the Activity [3] was “Active”. For the same molecule, the Activity [4] was “Active”, the Activity [5] was “Tde” and the Activity [6] was “Active”. For the same molecule, the Activity [7] was “Active” and the Activity [8] was “Active”.

In the case of `COc1cc(/C=C/C=O)ccc1O` [CONIFERYL ALDEHYDE], the Activity [1] is reported as “Active”, the Activity [2] is reported as “inactive” and the Activity [3] is reported as “Active”. For the same molecule, the Activity [4] was “Active”, the Activity [9] was “Dose-dependent effect” and the Activity [6] was “Active”. The Activity [7] was “Active” and the Activity [8] was “Active”.
